In ChEMBL document CHEMBL1649362, “Cytotoxic triterpenoids from Maytenus retusa” (J Nat Prod, 2010):
Structures can show the parent of a compound that is named as a salt.

Tests used:
HL-60 [1] = experiment: Cytotoxicity against human HL60 cells at 1 uM after 48 hrs by MTT assay; assay type: functional; settings: HL-60, 48 h
Procedure, shortened: (§1)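 HL60 cells (ATCC) grown in RPMI with 10% FBS and seeded at 10 000 cells/well. After 48 h exposure, MTT added (0.5 mg/mL final) for 3 h at 37 °C. Formazan dissolved in SDS-HCl (20% SDS, 0.02 M HCl) and read at 570 nm. IC50 obtained by nonlinear regression.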

HL-60 [2] = experiment: Cytotoxicity against human HL60 cells at 30 uM after 48 hrs by MTT assay; assay type: functional; settings: HL-60, 48 h; procedure, shortened: as §1
HL-60 [3] = experiment: Cytotoxicity against human HL60 cells at 10 uM after 48 hrs by MTT assay; assay type: functional; settings: HL-60, 48 h; procedure, shortened: as §1
MCF7 [4] = experiment: Cytotoxicity against human MCF7 cells at 10 uM after 48 hrs by MTT assay; assay type: functional; settings: MCF7, 48 h
Procedure, shortened: (§2)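 MCF-7 cells (ATCC) maintained in DMEM with 10% FBS and plated at 10 000 cells/well. MTT (0.5 mg/mL final) then incubated 3 h at 37 °C. Formazan solubilized in 20% SDS/0.02 M HCl and absorbance read at 570 nm. IC50 from nonlinear regression.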

MCF7 [5] = experiment: Cytotoxicity against human MCF7 cells at 30 uM after 48 hrs by MTT assay; assay type: functional; settings: MCF7, 48 h; procedure, shortened: as §2
MCF7 [6] = experiment: Cytotoxicity against human MCF7 cells at 1 uM after 48 hrs by MTT assay; assay type: functional; settings: MCF7, 48 h; procedure, shortened: as §2
HL-60 [7] = experiment: Cytotoxicity against human HL60 cells after 48 hrs by MTT assay; assay type: functional, cell-based; settings: HL-60, 48 h; procedure, shortened: as §1
MCF7 [8] = experiment: Cytotoxicity against human MCF7 cells after 48 hrs by MTT assay; assay type: functional, cell-based; settings: MCF7, 48 h; procedure, shortened: as §2

Row | Compound | inhibition at 1 µM (HL-60 [1]) [%] | inhibition at 30 µM (HL-60 [2]) [%] | inhibition at 10 µM (HL-60 [3]) [%] | inhibition at 10 µM (MCF7 [4]) [%] | inhibition at 30 µM (MCF7 [5]) [%] | inhibition at 1 µM (MCF7 [6]) [%] | IC50 (HL-60 [7]) [nM] | IC50 (MCF7 [8]) [nM]
1 | CC1=C2C3C(=O)C=C4C(=CC(=O)C(O)=C4C)[C@]3(C)CC[C@@]2(C)[C@@H]2C[C@@H](C)C(=O)C[C@]2(C)C1 (some centres undefined) | 0 | 51 | 0 | 11 | 5 | 9 | – | –
2 | COc1c(O)cc2c(c1C(=O)O)C(=O)C=C1[C@@]2(C)CC[C@@]2(C)[C@@H]3C[C@@H](C)C(=O)C[C@]3(C)CC[C@]12C | 78 | 59 | 57 | 17 | 11 | 15 | – | –
3 | COC(=O)[C@]1(C)CC[C@]2(C)CC[C@]3(C)C4CC(=O)c5cc(O)c(O)cc5[C@]4(C)CC[C@@]3(C)[C@@H]2C1 (some centres undefined) | 35 | 65 | 64 | 0 | 44 | 4 | – | –
4 | CC1=C(O)C(=O)C=C2C1=CC=C1[C@@]2(C)CC[C@@]2(C)[C@@H]3C[C@@](C)(O)C(=O)C[C@]3(C)CC[C@]12C | 80 | 90 | 89 | 100 | 100 | 21 | 200 | 1400
5 | Cc1c(O)c(O)cc2c1C(=O)C=C1[C@@]2(C)CC[C@@]2(C)[C@@H]3C[C@@H](C)C(=O)C[C@]3(C)CC[C@]12C [6-OXOTINGENOL] | 45 | 100 | 85 | 8 | 17 | 10 | – | –
6 | CC1=C(O)C(=O)C=C2C1=CC=C1[C@@]2(C)CC[C@@]2(C)[C@@H]3C[C@](C)(O)C(=O)C[C@]3(C)CC[C@]12C [20ALPHA-HYDROXYTINGENONE] | 25 | 87 | 100 | 85 | 100 | 14 | 400 | 4700
7 | COC(=O)[C@@]1(C)C[C@@H]2[C@@](C)(CC[C@]3(C)C4=CC=C5C(=CC(=O)C(O)=C5C)[C@]4(C)CC[C@@]23C)CC1=O [21-OXOPRISTIMERINE] | 0 | 100 | 88 | 32 | 91 | 0 | 1400 | 10000
8 | CC1=C(O)C(=O)C=C2C1=CC(=O)[C@@H]1[C@@]2(C)CC[C@@]2(C)[C@@H]3C[C@@H](C)C(=O)C[C@]3(C)CC[C@]12C [AMAZOQUINONE] | 66 | 100 | 61 | 16 | 18 | 10 | – | –
9 | COC(=O)[C@@]1(C)C[C@@H]2[C@@](C)(CC[C@]3(C)C4CC(=O)c5c(cc(O)c(O)c5C)[C@]4(C)CC[C@@]23C)CC1=O (some centres undefined) [BLEPHARODOL] | 69 | 100 | 79 | 8 | 7 | 15 | – | –
10 | CC1=C(O)C(=O)CC2[C@]3(C)CC[C@@]4(C)[C@@H]5C[C@](C)(C(=O)O)CC[C@]5(C)CC[C@]4(C)C3CC[C@]12C=O (some centres undefined) [CANGORONINE] | 40 | 60 | 48 | 9 | 15 | 16 | – | –
11 | COC(=O)[C@]1(C)CC[C@]2(C)CC[C@]3(C)C4C(=O)C=C5C(=CC(=O)C(O)=C5C)[C@]4(C)CC[C@@]3(C)C2C1 (some centres undefined) [DISPERMOQUINONE] | 0 | 100 | 100 | 25 | 60 | 9 | 1700 | > 30000
12 | COc1cccc2c1C(=O)c1c(O)c3c(c(O)c1C2=O)C[C@@](O)(C(=O)CO)C[C@@H]3O[C@H]1C[C@H](N)[C@H](O)[C@H](C)O1 [DOXORUBICIN HYDROCHLORIDE] | 100 | 100 | 89 | 76 | 98 | 69 | 100 | > 10000
13 | COC(=O)[C@@]1(C)C[C@@H]2[C@@](C)(CC[C@]3(C)C4CC(=O)c5c(cc(O)c(O)c5C=O)[C@]4(C)CC[C@@]23C)CC1=O (some centres undefined) [MACROCARPIN A] | 0 | 100 | 100 | 25 | 36 | 14 | 1700 | > 30000
14 | COC(=O)[C@]1(C)CC[C@]2(C)CC[C@]3(C)C4=CC=C5C(=CC(=O)C(O)=C5C)[C@]4(C)CC[C@@]3(C)[C@@H]2C1 [PRISTIMERIN] | 96 | 100 | 100 | 100 | 100 | 42 | 200 | 400
15 | CC1=C(O)C(=O)C=C2C1=CC=C1[C@@]2(C)CC[C@@]2(C)[C@@H]3C[C@@H](C)C(=O)[C@@H](O)[C@]3(C)CC[C@]12C [TINGENIN B] | 55 | 88 | 82 | 96 | 100 | 16 | 700 | 4400
16 | CC1=C(O)C(=O)C=C2C1=CC=C1[C@@]2(C)CC[C@@]2(C)[C@@H]3C[C@@H](C)C(=O)C[C@]3(C)CC[C@]12C [TINGENONE] | 46 | 96 | 100 | 97 | 100 | 17 | 500 | 3000
